Measured values from different studies.
Protocols differ between the studies behind these lines. pIC50: −log10 of the molar value.
Cell line: MRC5
Read-out: cell growth or viability

With COc1cc2ccc(=O)oc2cc1OC the pIC50 was less than 4.00 (MTT; 72 h).
O=C([O-])c1ccc(-n2nc(-c3ccccc3O)nc2-c2ccccc2[O-])cc1.O=C([O-])c1ccc(-n2nc(-c3ccccc3O)nc2-c2ccccc2[O-])cc1.[Ti+4] has a pIC50 of 4.60 (MTT; 72 h).
With COc1cccc(C(=O)O[C@@H]2CN3Cc4c(cc5c(c4OC)OCO5)[C@@]24C=C[C@H](OC)C[C@@H]34)c1 the pIC50 was less than 5.00 (WST-1).
CCCCC/C=C/C(=O)CCc1ccc(O)c(OC)c1 has a pIC50 of 4.73 (SRB).
COc1ccc(C(=O)O[C@@H]2CN3Cc4c(cc5c(c4OC)OCO5)[C@@]24C=C[C@H](OC)C[C@@H]34)cc1 gave a pIC50 of less than 5.00 (WST-1).
With O=C(/C=C/C=C/c1ccc2c(c1)OCO2)N1CCCCC1 the pIC50 was 3.87 (SRB).
Oc1ccccc1-c1n[nH]c(-c2ccccc2O)n1 gave a pIC50 of less than 4.00 (MTT; 72 h).
CC(C)=CCC/C(C)=C/COc1ccc2ccc(=O)oc2c1 gave a pIC50 of less than 4.00 (MTT; 72 h).
COc1c2c(cc3c1OCO3)[C@]13C=C[C@H](OC)C[C@H]1N(C2)C[C@H]3OC(=O)c1cccc(C)c1 gave a pIC50 of less than 5.00 (WST-1).
CC(=O)O[C@H]1C(=O)[C@@]2(C)[C@H]([C@H](OC(=O)c3ccccc3)[C@]3(O)C[C@H](OC(=O)[C@H](O)[C@@H](NC(=O)c4ccccc4)c4ccccc4)C(C)=C1C3(C)C)[C@]1(OC(C)=O)CO[C@@H]1C[C@@H]2O gave a pIC50 of 7.85 (SRB).
